In paper PMC4561207 (Child's nervous system : ChNS : official journal of the …, 2015):

Test: Adverse events regardless of attribution
Assay type: in vivo, human
Method in brief: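 Children with recurrent/refractory CNS tumours took oral drug once daily, continuously, in 28-day cycles. Dosing was stratified by EIACD use, with start/escalation levels 20–40 mg/m² (no EIACD) or 15–32 mg/m² (EIACD). Monitoring included weekly exam, serum chemistries, CBC and urine protein for 8 weeks, and TSH before each cycle. Events other than hypertension were graded by CTCAE v3, later v4.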

COc1cc2c(Oc3ccc4[nH]c(C)cc4c3F)ncnc2cc1OCCCN1CCCC1 [cediranib, Cediranib]
28(28): Hypertension, events (patients) (grade 2 AE)
23(17): Platelet count decreased, events (patients) (grade 1 AE)
44(30): Diarrhea, events (patients) (grade 1 AE)
7(6): Alanine aminotransferase increased, events (patients) (grade 3 AE)
15(14): Proteinuria, events (patients) (grade 2 AE)
9(7): Hypoalbuminemia, events (patients) (grade 2 AE)
11(10): Fatigue, events (patients) (grade 1 AE)
14(9): Hypermagnesemia, events (patients) (grade 1 AE)
23(12): Hyponatremia, events (patients) (grade 1 AE)
4(1): Hypernatremia, events (patients) (grade 2 AE)
10(7): Headache, events (patients) (grade 2 AE) | Palmar-plantar erythrodysesthesia syndrome, events (patients) (grade 2 AE)
1(1): Anal mucositis, events (patients) (grade 1 AE) | Anal pain, events (patients) (grade 1 AE) | Bone pain, events (patients) (grade 1 AE) | Cardiac troponin I increased, events (patients) (grade 1 AE) | Chest wall pain, events (patients) (grade 1 AE) | Cholesterol high, events (patients) (grade 1 AE) | Chronic kidney disease, events (patients) (grade 1 AE) | Dry mouth, events (patients) (grade 1 AE) | Dry skin, events (patients) (grade 1 AE) | Edema face, events (patients) (grade 1 AE) | Endocrine disorders - Other, specify, events (patients) (grade 1 AE) | Eye disorders - Other, specify, events (patients) (grade 1 AE) | GGT increased, events (patients) (grade 1 AE) | Gastrointestinal disorders - Other, specify, events (patients) (grade 1 AE) | Hoarseness, events (patients) (grade 1 AE) | INR increased, events (patients) (grade 1 AE) | Joint effusion, events (patients) (grade 1 AE) | Leukoencephalopathy, events (patients) (grade 1 AE) | Mucositis oral, events (patients) (grade 1 AE) | Myalgia, events (patients) (grade 1 AE) | Rectal pain, events (patients) (grade 1 AE) | Renal and urinary disorders - Other, specify, events (patients) (grade 1 AE) | Respiratory, thoracic and mediastinal disorders - Other, specify, events (patients) (grade 1 AE) | Serum amylase increased, events (patients) (grade 1 AE) | Skin and subcutaneous tissue disorders - Other, specify, events (patients) (grade 1 AE) | Anemia, events (patients) (grade 2 AE) | Arthralgia, events (patients) (grade 2 AE) | Back pain, events (patients) (grade 2 AE) | Blood bilirubin increased, events (patients) (grade 2 AE) | Confusion, events (patients) (grade 2 AE) | Cough, events (patients) (grade 2 AE) | Dyspepsia, events (patients) (grade 2 AE) | Dysphasia, events (patients) (grade 2 AE) | Endocrine disorders - Other, specify, events (patients) (grade 2 AE) | Fever, events (patients) (grade 2 AE) | Gastrointestinal disorders - Other, specify, events (patients) (grade 2 AE) | Hemoglobin increased, events (patients) (grade 2 AE) | Hypoglycemia, events (patients) (grade 2 AE) | Hypomagnesemia, events (patients) (grade 2 AE) | Hypoxia, events (patients) (grade 2 AE) | Lipase increased, events (patients) (grade 2 AE) | Nervous system disorders - Other, specify, events (patients) (grade 2 AE) | Non-cardiac chest pain, events (patients) (grade 2 AE) | Pain, events (patients) (grade 2 AE) | Pericardial effusion, events (patients) (grade 2 AE) | Pleural effusion, events (patients) (grade 2 AE) | Respiratory, thoracic and mediastinal disorders - Other, specify, events (patients) (grade 2 AE) | Reversible posterior leukoencephalopathy syndrome, events (patients) (grade 2 AE) | Skin and subcutaneous tissue disorders - Other, specify, events (patients) (grade 2 AE) | Urinary retention, events (patients) (grade 2 AE) | Abdominal pain, events (patients) (grade 3 AE)
38(20): Aspartate aminotransferase increased, events (patients) (grade 1 AE)
44(25): Alanine aminotransferase increased, events (patients) (grade 1 AE)
7(4): Constipation, events (patients) (grade 1 AE)
3(2): Creatinine increased, events (patients) (grade 1 AE)
2(2): Dehydration, events (patients) (grade 1 AE) | Edema limbs, events (patients) (grade 1 AE) | Fecal incontinence, events (patients) (grade 1 AE) | Fever, events (patients) (grade 1 AE) | Gastritis, events (patients) (grade 1 AE) | Hyperthyroidism, events (patients) (grade 1 AE) | Investigations - Other, specify, events (patients) (grade 1 AE) | Nervous system disorders - Other, specify, events (patients) (grade 1 AE) | Non-cardiac chest pain, events (patients) (grade 1 AE) | Oral pain, events (patients) (grade 1 AE) | Rash acneiform, events (patients) (grade 1 AE) | Urinary frequency, events (patients) (grade 1 AE) | Urinary retention, events (patients) (grade 1 AE) | Vascular disorders - Other, specify, events (patients) (grade 1 AE) | Voice alteration, events (patients) (grade 1 AE) | Weight loss, events (patients) (grade 1 AE) | Bone pain, events (patients) (grade 2 AE) | Constipation, events (patients) (grade 2 AE) | Creatinine increased, events (patients) (grade 2 AE) | Dehydration, events (patients) (grade 2 AE) | Hydrocephalus, events (patients) (grade 2 AE) | Mucositis oral, events (patients) (grade 2 AE) | Myalgia, events (patients) (grade 2 AE) | Peripheral motor neuropathy, events (patients) (grade 2 AE) | Skin ulceration, events (patients) (grade 2 AE) | Weight loss, events (patients) (grade 2 AE)
6(3): Hypercalcemia, events (patients) (grade 1 AE)
8(6): Hypomagnesemia, events (patients) (grade 1 AE)
23(14): Hypocalcemia, events (patients) (grade 1 AE)
3(3): Depression, events (patients) (grade 1 AE) | Dizziness, events (patients) (grade 1 AE) | Dyspepsia, events (patients) (grade 1 AE) | Hyperkalemia, events (patients) (grade 1 AE) | Pain, events (patients) (grade 1 AE) | Stomach pain, events (patients) (grade 1 AE) | Hyperglycemia, events (patients) (grade 2 AE) | Hypocalcemia, events (patients) (grade 2 AE) | Pain in extremity, events (patients) (grade 2 AE) | Platelet count decreased, events (patients) (grade 2 AE) | Seizure, events (patients) (grade 2 AE)
18(10): Alanine aminotransferase increased, events (patients) (grade 2 AE)
5(3): Hematuria, events (patients) (grade 1 AE) | White blood cell decreased, events (patients) (grade 2 AE)
25(16): Hypoalbuminemia, events (patients) (grade 1 AE)
9(9): Anorexia, events (patients) (grade 1 AE)
4(4): Anemia, events (patients) (grade 1 AE) | Cough, events (patients) (grade 1 AE) | Palmar-plantar erythrodysesthesia syndrome, events (patients) (grade 1 AE) | Aspartate aminotransferase increased, events (patients) (grade 2 AE) | Intracranial hemorrhage, events (patients) (grade 2 AE) | Nausea, events (patients) (grade 2 AE)
11(6): Hemoglobin increased, events (patients) (grade 1 AE)
7(5): Acidosis, events (patients) (grade 1 AE)
20(16): Hypokalemia, events (patients) (grade 1 AE)
13(8): Neutrophil count decreased, events (patients) (grade 1 AE)
2(1): Dizziness, events (patients) (grade 2 AE)
17(10): Blood bilirubin increased, events (patients) (grade 1 AE)
3(1): Malaise, events (patients) (grade 1 AE) | Flushing, events (patients) (grade 2 AE)
6(5): Epistaxis, events (patients) (grade 1 AE) | Pain in extremity, events (patients) (grade 1 AE) | Rash maculo-papular, events (patients) (grade 1 AE)
33(19): Vomiting, events (patients) (grade 1 AE)
12(8): Lymphocyte count decreased, events (patients) (grade 2 AE)
17(14): White blood cell decreased, events (patients) (grade 1 AE)
16(11): Diarrhea, events (patients) (grade 2 AE)
5(5): Abdominal pain, events (patients) (grade 1 AE) | Hypoglycemia, events (patients) (grade 1 AE) | Abdominal pain, events (patients) (grade 2 AE)
15(12): Hypophosphatemia, events (patients) (grade 1 AE)
22(14): Proteinuria, events (patients) (grade 1 AE)
18(13): Nausea, events (patients) (grade 1 AE)
4(3): Alkaline phosphatase increased, events (patients) (grade 1 AE) | Back pain, events (patients) (grade 1 AE)
19(14): Hyperglycemia, events (patients) (grade 1 AE)
6(6): Anorexia, events (patients) (grade 2 AE) | Vomiting, events (patients) (grade 2 AE)
8(5): Hypernatremia, events (patients) (grade 1 AE) | Neutrophil count decreased, events (patients) (grade 2 AE)
13(10): Lymphocyte count decreased, events (patients) (grade 1 AE)
21(14): Hypertension, events (patients) (grade 1 AE)
6(4): Hypophosphatemia, events (patients) (grade 2 AE)
10(10): Hypothyroidism, events (patients) (grade 1 AE) | Fatigue, events (patients) (grade 2 AE) | Hypothyroidism, events (patients) (grade 2 AE)
21(12): Headache, events (patients) (grade 1 AE)
